The inhibition is the share of the control response that was lost under treatment. As usually defined, the ED50 is the dose at which the effect has come halfway, by size or by number of responders.

Test [1] deals with Rattus norvegicus. Briefly: In vivo inhibition of galactitol accumulation in the diaphragm of rats fed 20% galactose for 4 day at 88 mg/kg/day dose. Type of test: functional, organism-based. The method, boiled down:
(§1)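 Male Sprague-Dawley rats (50–70 g) in groups of six were fed chow with 20% (w/w) galactose. Controls received 20% glucose instead. Test compound was mixed into the diet, and dose was calculated from actual food intake. Rats were killed by decapitation after 4 days. Result is % lowering of tissue galactitol versus galactose-fed controls, as the mean of six animals, compared by Dunnett's multiple comparison.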

Test [2] has as its target Aldo-keto reductase family 1 member B1 (Bos taurus) (UniProt P16116). Briefly: In vitro inhibition of aldose reductase in partially purified bovine lens preparation at a concentration of 10e -7M. The method, boiled down: (§2)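 Enzyme from bovine lens, partially purified by the cited method with the final chromatographic step omitted. DL-Glyceraldehyde was the substrate. Test compounds were run in duplicate at 1×10⁻⁵, 1×10⁻⁶, 1×10⁻⁷ or 4×10⁻⁸ M. Values are % inhibition of enzymatic activity.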

Test [3] shares this target. The experiment in a line: In vitro inhibition of aldose reductase in partially purified bovine lens preparation at a concentration of 4*10e -8M. The method, boiled down: as §2
The test system of test [4] is Rattus norvegicus. The experiment in a line: In vivo inhibition of galactitol accumulation in the sciatic nerve of rats fed 20% galactose for 4 day at 88 mg/kg/day dose; NS = No Significant inhibition of polyol accumulation. The class given is functional, organism-based. The method, boiled down: as §1
The subject of test [5] is Rattus norvegicus. Briefly: In vivo inhibition of galactitol accumulation in the diaphragm of rats fed 20% galactose for 4 day at 79 mg/kg/day dose; NS = No Significant inhibition of polyol accumulation. Type of test: functional, organism-based. The method, boiled down:
as §1

Test [6] has as its target Aldo-keto reductase family 1 member B1 (Bos taurus) (UniProt P16116). Briefly: In vitro inhibition of Aldose reductase in partially purified bovine lens preparation at a concentration of 10e -7M. The method, boiled down: as §2
Test [7] relates to Rattus norvegicus. The experiment in a line: In vivo inhibition of galactitol accumulation in the sciatic nerve of rats fed 20% galactose for 4 day at 79 mg/kg/day dose; NS = No Significant inhibition of polyol accumulation. The class given is functional, organism-based. The method, boiled down: as §1
Test [8] has as its target Aldo-keto reductase family 1 member B1 (Bos taurus) (UniProt P16116). The experiment in a line: in vitro inhibition of Aldose reductase in partially purified bovine lens preparation at a concentration of 10e-6 M.
Test [9] relates to Rattus norvegicus. The experiment in a line: In vivo inhibition of galactitol accumulation in the diaphragm of rats fed 20% galactose for 4 day at 58 mg/kg/day dose; NS = No Significant inhibition of polyol accumulation. Type of test: functional, organism-based. The method, boiled down: as §1
For test [10], the target named is Aldo-keto reductase family 1 member B1 (Bos taurus) (UniProt P16116). Briefly: (§3) In vitro inhibition of aldose reductase in partially purified bovine lens preparation at a concentration of 10e -6M. Type of test: functional. The method, boiled down:
as §2

Test [11] deals with Rattus norvegicus. The experiment in a line: In vivo inhibition of galactitol accumulation in the sciatic nerve of rats fed 20% galactose for 4 day at 58 mg/kg/day dose; NS = No Significant inhibition of polyol accumulation. Type of test: functional, organism-based. The method, boiled down:
as §1

In test [12] the test system is Rattus norvegicus. The experiment in a line: In vivo inhibition of galactitol accumulation in the diaphragm of rats fed 20% galactose for 4 day at 109 mg/kg/day dose. Type of test: functional. The method, boiled down: as §1
Test [13] deals with Rattus norvegicus. Briefly: In vivo inhibition of galactitol accumulation in the sciatic nerve of rats fed 20% galactose for 4 day at 95 mg/kg/day dose; NS= No Significant inhibition of polyol accumulation. Type of test: functional, organism-based.
In test [14] the test system is Rattus norvegicus. Briefly: In vivo inhibition of galactitol accumulation in the diaphragm of rats fed 20% galactose for 4 day at 77 mg/kg/day dose; NS = No Significant inhibition of polyol accumulation. Type of test: functional, organism-based. The method, boiled down: as §1
In test [15] the test system is Rattus norvegicus. The experiment in a line: In vivo inhibition of galactitol accumulation in the sciatic nerve of rats fed 20% galactose for 4 day at 77 mg/kg/day dose; NS = No Significant inhibition of polyol accumulation. Type of test: functional, organism-based. The method, boiled down: as §1
For test [16], the system named is Rattus norvegicus. Briefly: in vivo inhibition of galactitol accumulation in the sciatic nerve of rats fed 20% galactose for 4 day. Particulars: 96 h.
In test [17] the test system is Rattus norvegicus. The experiment in a line: In vivo inhibition of galactitol accumulation in the diaphragm of rats fed 20% galactose for 4 day at 103 mg/kg/day dose. The class given is functional. The method, boiled down: as §1
In test [18] the test system is Rattus norvegicus. Briefly: In vivo inhibition of galactitol accumulation in the diaphragm of rats fed 20% galactose for 4 day at 97 mg/kg/day dose. The class given is functional. The method, boiled down: as §1
Test [19] concerns Rattus norvegicus. Briefly: In vivo inhibition of galactitol accumulation in the sciatic nerve of rats fed 20% galactose for 4 day at 97 mg/kg/day dose. Type of test: functional.
Test [20] concerns Rattus norvegicus. Briefly: In vivo inhibition of galactitol accumulation in the diaphragm of rats fed 20% galactose for 4 day at 90 mg/kg/day dose; NS = No Significant inhibition of polyol accumulation. Type of test: functional, organism-based. The method, boiled down:
as §1

In test [21] the test system is Rattus norvegicus. The experiment in a line: In vivo inhibition of galactitol accumulation in the sciatic nerve of rats fed 20% galactose for 4 day at 90 mg/kg/day dose; NS = No Significant inhibition of polyol accumulation. Type of test: functional, organism-based. The method, boiled down:
as §1

The target of test [22] is Aldo-keto reductase family 1 member B1 (Bos taurus) (UniProt P16116). Briefly: in vitro inhibition of aldose reductase in partially purified bovine lens preparation at a concentration of 10e -5M.
Test [23] relates to Rattus norvegicus. Briefly: In vivo inhibition of galactitol accumulation in the diaphragm of rats fed 20% galactose for 4 day at 100 mg/kg/day dose. The class given is functional. The method, boiled down:
as §1

For test [24], the system named is Rattus norvegicus. Briefly: In vivo inhibition of galactitol accumulation in the sciatic nerve of rats fed 20% galactose for 4 day at 100 mg/kg/day dose; NS = No Significant inhibition of polyol accumulation. Type of test: functional, organism-based. The method, boiled down: as §1
Test [25] addresses Aldo-keto reductase family 1 member B1 (Bos taurus) (UniProt P16116). The description is as §3. The method, boiled down:
as §2

In the case of `Cc1sc2c(c1C)c(=O)n(CC(=O)O)c(=O)n2Cc1ccc(Cl)c(Cl)c1`, the Lowering result in the test with Rattus norvegicus [1] and in the test with Rattus norvegicus [4] was “Not significant” throughout. Also, the inhibition was determined as 79% in test [2] and 51% in test [3].

For the molecule `Cc1nc2cc3ccccc3cc2c(=O)n1CC(=O)O`, the Lowering result in the test with Rattus norvegicus [5] and with Rattus norvegicus [7] was “Not significant” in each case. Besides, the inhibition in test [6] was found to be 28%; in [8], 76%.

Regarding `Cc1c(-c2ccccc2)n(Cc2ccc(Cl)c(Cl)c2)c(=O)n(CC(=O)O)c1=O`, the inhibition was determined as 22% in test [2], 16% in test [3] and 68% in [10]. The Lowering entry with Rattus norvegicus [9] and in the test on Rattus norvegicus [11] was “Not significant” throughout.

Take `O=C(O)CN1C(=O)N(Cc2ccc(Cl)c(Cl)c2)Cc2ccccc21`: the figures for the inhibition in test [2] and in test [3] were 53% and 31%, respectively. In addition, the Lowering was 30% in the test with Rattus norvegicus [12] and “Not significant” with Rattus norvegicus [13].

With `O=C(O)Cn1cnc2ccc(Br)cc2c1=O`, the Lowering result with Rattus norvegicus [14] and in the test on Rattus norvegicus [15] was “Not significant” throughout. In test [8], this molecule yielded an inhibition of 32%.

For the molecule `COc1ccc2c(C(=S)N(C)CC(=O)O)cccc2c1C(F)(F)F` [TOLRESTAT], the median effective dose (ED50) in the test on Rattus norvegicus [16] came to 6.4 mg/kg/day.

Take `O=C(O)Cn1c(=O)c2ccc(F)cc2n(Cc2ccc(Br)cc2F)c1=O`: the inhibition in test [2] was determined as 74%; in test [3], 53%. The Lowering result is “Not significant” with Rattus norvegicus [13] and 63% in the test with Rattus norvegicus [17].

For the molecule `O=C(O)Cn1c(=O)c2cc(I)ccc2n(Cc2ccc(Br)cc2F)c1=O`, the figures for the Lowering with Rattus norvegicus [18] and in the test with Rattus norvegicus [19] were 83% and 64%, respectively. Further, the inhibition turned out to be 83% in test [2] and 64% in [3].

As for `CC(C)c1nc2ccc(Br)cc2c(=O)n1CC(=O)O`, the Lowering result in the test on Rattus norvegicus [20] and in the test on Rattus norvegicus [21] was “Not significant” throughout. Besides, in test [22], the inhibition was found to be 40%.

Consider `O=C(O)Cn1c(=O)c2c3c(sc2n(Cc2ccc(Cl)c(Cl)c2)c1=O)CCCC3`, for which the inhibition in [2] worked out at 86%; in test [3], 63%. The Lowering in the test on Rattus norvegicus [23] was 19%; with Rattus norvegicus [24], “Not significant”.

Regarding `CC(c1ccccc1)n1c(=O)n(CC(=O)O)c(=O)c2cc(Br)ccc21` (stereo not drawn), the Lowering entry with Rattus norvegicus [13] was “Not significant”. Besides, the inhibition in test [25] was found to be 34%.

Values taken from ChEMBL document CHEMBL1125678, “Quinazolineacetic acids and related analogues as aldose reductase inhibitors” (J Med Chem, 1991).
